Only some compounds are listed: those with a hit (about 0.92% of all), similar ones and a draw of the others.
RAD54 inh = RAD54 (human) branch migration inhibition | Q92698 | RAD54 Holliday junction branch migration, FAM/BHQ fluorescence | inhibition, % at 10.4 µM | actives 0.14% (n = 360,000) | AID 602329;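 active = mean normalized replicate activity at least 40 and at least half of replicates scoring 40 or more; inconclusive = only one of the two criteria met; inactive = mean below 40 and under half of replicates reaching 40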;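 note: inhibitors cause a drop in the FAM fluorescence signal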
AF4-AF9 inh = MLL-AF4/AF9 protein interaction inhibition; inhibition, % at 10 µM; P42568; AlphaScreen, biotin-AF4 peptide binding to FLAG-AF9; actives 0.47% (n = 350,000);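 active = every replicate reaching a set inhibition limit, whatever the replicate mean, cut at about 25% in these data; inconclusive = mean inhibition reaches that limit but some replicates miss it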
RAD52 anneal inh = blocks human RAD52 DNA annealing. P43351. recombinant RAD52 DNA annealing, FRET fluorescence. inhibition, % at 18.7 µM. actives 0.46% (n = 360,000). AID 651710;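 active = every replicate showing at least 50% inhibition; inconclusive = mean inhibition at least 50% but not in every replicate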
Target sequence (P43351 whole entry, looked up): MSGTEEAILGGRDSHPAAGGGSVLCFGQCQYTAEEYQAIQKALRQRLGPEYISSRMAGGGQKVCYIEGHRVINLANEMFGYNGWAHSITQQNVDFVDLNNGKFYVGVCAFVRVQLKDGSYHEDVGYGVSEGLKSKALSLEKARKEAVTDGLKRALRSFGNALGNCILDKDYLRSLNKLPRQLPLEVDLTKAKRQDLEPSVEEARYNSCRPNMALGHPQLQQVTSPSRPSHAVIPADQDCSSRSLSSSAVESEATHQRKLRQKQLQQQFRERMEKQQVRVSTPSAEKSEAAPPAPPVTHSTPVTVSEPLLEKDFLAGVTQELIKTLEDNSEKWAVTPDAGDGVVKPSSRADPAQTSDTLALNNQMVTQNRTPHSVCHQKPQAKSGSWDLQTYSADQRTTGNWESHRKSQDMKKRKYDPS
FN deposit inh = fibronectin deposition inhibition; AH1F fibroblasts, Alexa488-fibronectin deposition fluorescence, overnight; inhibition, % at 12.6 µM; actives 0.086% (n = 350,000);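 active = mean inhibition across replicates of 30% or more, regardless of how many single replicates reach that level; inconclusive = mean under 30% yet at least half of replicates reach 30%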
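Assay system: AH1F fibroblasts assembling fluorescent fibronectin matrix; Amount: 10000 AH1F cells per well; Buffer or medium: DMEM, 2% serum; Probe or stimulus: Alexa488-fibronectin, 24 nM final in well; Doses: single compound dose, delivered by pin transfer; Incubation: 1 h adhesion, overnight exposure; Measured by: fluorescence 485/525 nm; Read-out: fibronectin deposition inhibition.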
N-glyco inh = blocks N-linked glycosylation in D54 reporter cells | D54 ERlucT glycosylation luciferase reporter, 24 h; percent of 100 nM tunicamycin response | reporter increase, % at 12.5 µM | actives 0.23% (n = 360,000) | AID 588692;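 active = mean luciferase reporter signal, scaled so untreated is 0 and the glycosylation-blocking control 100, at or above a set limit in every replicate; inconclusive = mean reaches the limit but not every replicate does; inactive = mean below the limit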;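 note: luciferase carries N-glycosylation sites so blocking glycosylation raises the light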
AlphaScreen intf = AlphaScreen signal interference counter-screen hit; shares compounds with AF4-AF9 inh; signal luminescence; AC50, µM (series often up to 12 µM); actives 45% (n = 530); AID 720494; cut-off not given, nearly all actives have AC50 up to about 14 µM
Numbers stand for hits.

Results for COC(=O)C1=C[C@@H](C(=O)OC)[C@@H]2C3=C(C(=O)C2(C)C)[C@H](c2ccccc2)[C@@H]2C(=O)N(C)C(=O)[C@@H]2[C@@H]3C1 ?
RAD54 inh: inactive; AF4-AF9 inh: inconclusive; RAD52 anneal inh: inactive; FN deposit inh: inactive; N-glyco inh: inactive; AlphaScreen intf: inactive

How did CC(C)(c1ccccc1)c1ccc(OCC(O)CNC2CCN(Cc3ccccc3)CC2)cc1 (centres undefined) do in these assays?
RAD54 inh: inactive; AF4-AF9 inh: 31; RAD52 anneal inh: inactive; FN deposit inh: inactive; N-glyco inh: inactive; AlphaScreen intf: inactive

How did C=C(C)CN(CC)c1nc(N)c2c(N)nc3c(c2c1C#N)CC(=O)N3C12CC3CC(CC(C3)C1)C2 do in these assays?
RAD54 inh: inactive; FN deposit inh: inactive

Results for Cc1[nH]n(-c2ccccc2)c(=O)c1N=Nc1c(O)cc(S(=O)(=O)N(C)C)c2ccccc12 ?
RAD54 inh: inactive; AF4-AF9 inh: 50; RAD52 anneal inh: inactive; FN deposit inh: inactive; N-glyco inh: inactive; AlphaScreen intf: inactive

How did COc1ccc(C#Cc2ccc3c(c2)[C@H]2[C@H](CCN2C(=O)c2ccncc2)[C@@H](CO)N3)cc1 do in these assays?
AF4-AF9 inh: 34; RAD52 anneal inh: 51; FN deposit inh: inactive; AlphaScreen intf: 13µM

How did Cc1ccc(-c2ccc3c(c2)O[C@@H](CN(C)C(=O)CN(C)C)[C@H](C)CN([C@H](C)CO)S3(=O)=O)cc1 do in these assays?
RAD54 inh: inactive; AF4-AF9 inh: inactive; RAD52 anneal inh: inactive

How did CO[C@H]1CN(C)C(=O)c2cc(NS(C)(=O)=O)ccc2OC[C@@H](C)N(CC2CCOCC2)C[C@H]1C do in these assays?
RAD54 inh: inactive; AF4-AF9 inh: inactive; RAD52 anneal inh: inactive; FN deposit inh: inactive

How did COc1ccc(NS(=O)(=O)c2ccc(C)c(C(=O)N3CCN(Cc4cc(OC)ccc4OC)CC3)c2)cc1 do in these assays?
RAD54 inh: inactive; AF4-AF9 inh: 35; RAD52 anneal inh: inactive; FN deposit inh: inactive; N-glyco inh: inactive; AlphaScreen intf: inactive

How did O=C(NC[C@H]1CC[C@H]2[C@H](CN2C(=O)NC2CCCC2)O1)c1ccc2c(c1)OCO2 do in these assays?
AF4-AF9 inh: inactive; RAD52 anneal inh: inactive

What do the screens show for `CNC[C@H]1Oc2ccc(NC(=O)Nc3cccc4ccccc34)cc2C(=O)N([C@H](C)CO)C[C@@H]1C`?
RAD54 inh: inactive; AF4-AF9 inh: inactive; RAD52 anneal inh: inactive

What do the screens show for `CCN(CC)CCNC(=O)c1ccc(NC(=O)c2cccc(S(=O)(=O)N3c4ccccc4CC3C)c2)cc1` (centres undefined)?
RAD54 inh: inactive; AF4-AF9 inh: 31; RAD52 anneal inh: inactive; FN deposit inh: inactive; N-glyco inh: inactive; AlphaScreen intf: inactive

What do the screens show for `CN(C)c1ccc(NC(=S)c2ccccn2)cc1`?
RAD54 inh: inactive; AF4-AF9 inh: 49; RAD52 anneal inh: inactive; FN deposit inh: inactive; N-glyco inh: inactive; AlphaScreen intf: inactive

How did C[C@@H]1CN([C@H](C)CO)C(=O)CCCn2cc(nn2)CO[C@@H]1CN(C)C(=O)c1ccncc1 do in these assays?
FN deposit inh: inactive

What do the screens show for `Cn1ccc2c(N3CCCCCC3)cc3c(c21)C1CCC3C1` (centres undefined)?
RAD54 inh: inactive; AF4-AF9 inh: 31; RAD52 anneal inh: inactive; FN deposit inh: inactive; N-glyco inh: inactive; AlphaScreen intf: inactive

How did COc1ccc(CN(C)C[C@@H]2Oc3ccc(NC(=O)C4CCCCC4)cc3C(=O)N([C@H](C)CO)C[C@@H]2C)cc1 do in these assays?
RAD54 inh: inactive; AF4-AF9 inh: inactive; RAD52 anneal inh: inactive

How did CC(=O)N1CC(=O)N2[C@H](CO)[C@H](c3ccc(-c4ccncc4)cc3)[C@@H]2C1 do in these assays?
AF4-AF9 inh: inactive; RAD52 anneal inh: inactive

Results for COc1ccc(C[C@@H]2CCn3cc(nn3)COC[C@@H](Cc3ccccc3)NC2=O)cc1 ?
FN deposit inh: inactive

How did CC1(C(=O)Nc2cccc(C(F)(F)F)c2)Cc2c(-c3cccc(C(F)(F)F)c3)ccnc2O1 (centres undefined) do in these assays?
RAD54 inh: inactive; AF4-AF9 inh: inactive; RAD52 anneal inh: inactive; FN deposit inh: inactive; N-glyco inh: inactive

How did Cn1cnc(S(=O)(=O)N2CC[C@@H]3[C@H](CO)Nc4ccc(C#Cc5ccc(F)cc5)cc4[C@@H]32)c1 do in these assays?
RAD54 inh: inactive; AF4-AF9 inh: inactive; RAD52 anneal inh: inactive; FN deposit inh: inactive

Results for CC(C)N1C(=O)/C(=C\c2nc3ccccc3c(=O)[nH]2)c2ccccc21 ?
RAD54 inh: inactive; AF4-AF9 inh: 26; RAD52 anneal inh: inactive; FN deposit inh: inactive; N-glyco inh: inactive; AlphaScreen intf: inactive

Results for Cc1cc(N/N=C(/CCC(=O)O)C(=O)O)nc2ccccc12 ?
AF4-AF9 inh: inactive; RAD52 anneal inh: inactive; N-glyco inh: inactive

How did COc1cccc(-c2ccc3c(c2)[C@H]2[C@H](CCN2C(=O)C2CCCCC2)[C@@H](CO)N3)c1 do in these assays?
AF4-AF9 inh: 40; RAD52 anneal inh: inactive; FN deposit inh: inactive; AlphaScreen intf: inactive

Results for Cc1cc2c(OCC(O)CNC3CCCCC3)cccc2[nH]1 (centres undefined) ?
AF4-AF9 inh: 29; RAD52 anneal inh: inactive; N-glyco inh: inactive; AlphaScreen intf: inactive

How did CCN1/C(=C/C(C)=C/c2sc3ccccc3[n+]2CC)Sc2ccccc21 do in these assays?
RAD54 inh: 72; AF4-AF9 inh: 66; RAD52 anneal inh: inactive; FN deposit inh: inactive; N-glyco inh: inactive; AlphaScreen intf: 6.3µM

How did O=[N+]([O-])c1ccccc1/C=N/N1CCN(Cc2ccccc2)CC1 do in these assays?
RAD54 inh: inactive; AF4-AF9 inh: inconclusive; RAD52 anneal inh: inactive; FN deposit inh: inactive; N-glyco inh: inactive

What do the screens show for `CCOc1ccc(/C=N/Nc2cc(N3CCOCC3)ncn2)c(O)c1`?
RAD54 inh: inactive; AF4-AF9 inh: 32; RAD52 anneal inh: inactive; FN deposit inh: inactive; N-glyco inh: inactive; AlphaScreen intf: 14µM

Results for Cc1[nH]c2ccccc2c1N=Nc1ccccc1F ?
AF4-AF9 inh: 41; RAD52 anneal inh: inactive; FN deposit inh: inactive; N-glyco inh: inactive; AlphaScreen intf: 8µM

How did COC(=O)CN1C(=O)[C@@H]2[C@H](C1=O)[C@@H]1CC(C(=O)OC)=C[C@@H](C(=O)OC)[C@@H]3C1=C(C(=O)[C@]3(C)NC(=O)c1ccccc1)[C@@H]2C do in these assays?
RAD54 inh: inactive; AF4-AF9 inh: inactive; RAD52 anneal inh: inactive; FN deposit inh: inactive; N-glyco inh: inactive

How did Cc1ccc(C(=O)NNc2ncnc3c2cnn3C)cc1 do in these assays?
RAD52 anneal inh: inactive; FN deposit inh: inactive; N-glyco inh: inactive

Results for CN(C)c1ccc(N=C/C=C2/N(C)c3ccccc3C2(C)C)cc1 ?
RAD54 inh: inactive; AF4-AF9 inh: 48; RAD52 anneal inh: inactive; FN deposit inh: inactive; N-glyco inh: inactive; AlphaScreen intf: 11µM

Screening results (PubChem BioAssay)
